Experimental data: the array DNA melting data of Ke et al. (doi:10.1101/2024.01.08.574731)

What was measured:
[1] = folding enthalpy; higher = less favourable; fluorescence melt of hairpins on a sequencing array, two-state fit; details: sodium 0.088 M
Method in brief: (§1)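 Library hairpins on a sequenced MiSeq flow cell carried annealed Cy3 and quencher oligos, and their Cy3 fluorescence was imaged in 50 mM Na-HEPES pH 8.0 with 25 mM NaCl, in 2.5 °C steps up to 60 °C. Signals were normalised to Cy3 before quenching and to control constructs. Melting temperature and folding enthalpy were obtained from bootstrapped two-state fits, combined by inverse-variance weighting across four replicates, and the fitted temperatures were then raised by 9.35 °C to match UV melts.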

[2] = melting temperature; fluorescence melt of hairpins on a sequencing array, two-state fit, raised by 9.35 °C to match UV melts; details: sodium 0.088 M
Method in brief: as §1

Sequence: GGCCTCCGAAAGGAGCC (((.(((....))))))
- folding enthalpy [1]: -16.5 kcal/mol
- Tm [2]: 62.4 °C

Sequence: GATCTGCGAAAGCACATC (((.(((....))).)))
- folding enthalpy [1]: -13.5 kcal/mol
- Tm [2]: 30.4 °C

Sequence: GACCTCCGAAAGGAGTC (((.(((....))))))
- folding enthalpy [1]: -15.3 kcal/mol
- Tm [2]: 49.2 °C

Sequence: GTGTCCGGAAACGAACAC ((((.((....)).))))
- folding enthalpy [1]: -32.5 kcal/mol
- Tm [2]: 45.4 °C

Sequence: GACCGACGAAAGTCAGTC (((.(((....))).)))
- folding enthalpy [1]: -23.5 kcal/mol
- Tm [2]: 47.9 °C

Sequence: GCACAGCGAAAGCTACGC ((..(((....)))..))
- folding enthalpy [1]: -16.7 kcal/mol
- Tm [2]: 42 °C

Sequence: GCCACGCGAAAGCGCTGC ((..(((....)))..))
- folding enthalpy [1]: -11 kcal/mol
- Tm [2]: 37.4 °C

Sequence: GCGTAGCGAAAGCTTAGC ((..(((....)))..))
- folding enthalpy [1]: -14.6 kcal/mol
- Tm [2]: 51.5 °C

Sequence: GTACATGGAAACATGTAC (((((((....)))))))
- folding enthalpy [1]: -51.6 kcal/mol
- Tm [2]: 55.7 °C

Sequence: GAACCCGAAAGGGGCTTC ((((((....)))..)))
- folding enthalpy [1]: -20 kcal/mol
- Tm [2]: 51 °C

Sequence: GGTAATGGAAACATTACC (((((((....)))))))
- folding enthalpy [1]: -42.8 kcal/mol
- Tm [2]: 55.9 °C

Sequence: GCTGAACGAAAGTTTAGC (((.(((....))).)))
- folding enthalpy [1]: -31.5 kcal/mol
- Tm [2]: 53 °C

Sequence: GCGGTTAGCCGC ((((....))))
- folding enthalpy [1]: -24.3 kcal/mol
- Tm [2]: 62.4 °C

Sequence: GGAACGCGAAAGCGATCC (((.(((....))).)))
- folding enthalpy [1]: -27.4 kcal/mol
- Tm [2]: 59 °C

Sequence: GTCACCGAAAGGTTGGAC ((((((....)))..)))
- folding enthalpy [1]: -14.8 kcal/mol
- Tm [2]: 31.1 °C

Sequence: GAACTGGGAAACCAATTC (((.(((....))).)))
- folding enthalpy [1]: -12.7 kcal/mol
- Tm [2]: 29.2 °C

Sequence: GGAGCCGAAAGGCCGTCC ((((((....)))..)))
- folding enthalpy [1]: -9.47 kcal/mol
- Tm [2]: 36.3 °C

Sequence: GTGGCGGGAAACCGCCGC (.(((((....))))).)
- folding enthalpy [1]: -14.9 kcal/mol
- Tm [2]: 66.6 °C

Sequence: GCAGAGGGAAACCTTTGC (((.(((....))).)))
- folding enthalpy [1]: -32.9 kcal/mol
- Tm [2]: 45.2 °C

Sequence: GAGGGGGGAAACTCCCTC (((((.(....).)))))
- folding enthalpy [1]: -34.3 kcal/mol
- Tm [2]: 53.2 °C

Sequence: GACTTTGGAAACGAAGTC (((((.(....).)))))
- folding enthalpy [1]: -29.4 kcal/mol
- Tm [2]: 44.6 °C

Sequence: GACAGTGGAAACACTGTC (((((((....)))))))
- folding enthalpy [1]: -39.5 kcal/mol
- Tm [2]: 60.8 °C

Sequence: GCATCCGAAAGGACTTGC ((((((....)))..)))
- folding enthalpy [1]: -19.4 kcal/mol
- Tm [2]: 32.9 °C

Sequence: GATCACGGTGTGATC ((((((...))))))
- folding enthalpy [1]: -30.5 kcal/mol
- Tm [2]: 61.3 °C

Sequence: GCTGCAACGAAAGTTAGC (((..(((....))))))
- folding enthalpy [1]: -17.2 kcal/mol
- Tm [2]: 39.8 °C

Sequence: GATCCTGCAAAGGATC ((((((....))))))
- folding enthalpy [1]: -34.6 kcal/mol
- Tm [2]: 61.3 °C

Sequence: GATCGTTGAAACGATC ((((((....))))))
- folding enthalpy [1]: -39.2 kcal/mol
- Tm [2]: 54.8 °C

Sequence: GGGTTCCGAAAGGACCC (((.(((....))))))
- folding enthalpy [1]: -31.6 kcal/mol
- Tm [2]: 58.1 °C

Sequence: GGGGGAACGAAAGTTCCC (((..(((....))))))
- folding enthalpy [1]: -8.07 kcal/mol
- Tm [2]: 64.3 °C

Sequence: GAGGCTGGAAACGGTCTC (((.(.(....).).)))
- folding enthalpy [1]: -28.5 kcal/mol
- Tm [2]: 39.6 °C

Sequence: GCCGTGCGAAAGCAACGC ((..(((....)))..))
- folding enthalpy [1]: -10.9 kcal/mol
- Tm [2]: 54.1 °C

Sequence: GATCTTCAACAAGATC ((((((....))))))
- folding enthalpy [1]: -25.1 kcal/mol
- Tm [2]: 38.3 °C

Sequence: GATCCTAAAAAGGATC ((((((....))))))
- folding enthalpy [1]: -27.9 kcal/mol
- Tm [2]: 47.6 °C

Sequence: GTCTCCGAAAGGAATGAC ((((((....)))..)))
- folding enthalpy [1]: -20.7 kcal/mol
- Tm [2]: 35.2 °C

Sequence: GTAGATCGAAAGATTAC (((.(((....))))))
- folding enthalpy [1]: -13.5 kcal/mol
- Tm [2]: 29.3 °C

Sequence: GGCTGTCGAAAGACGCC (((.(((....))))))
- folding enthalpy [1]: -31.2 kcal/mol
- Tm [2]: 61.1 °C

Sequence: GCCGTCGAAAGACCTGGC ((((((....)))..)))
- folding enthalpy [1]: -19.8 kcal/mol
- Tm [2]: 44.7 °C

Sequence: GGTTTCGAAAGAAAGACC ((((((....)))..)))
- folding enthalpy [1]: -14.4 kcal/mol
- Tm [2]: 30.1 °C

Sequence: GATCATTCTCATGATC ((((((....))))))
- folding enthalpy [1]: -32.8 kcal/mol
- Tm [2]: 47.1 °C

Sequence: GATCATCCTCATGATC ((((((....))))))
- folding enthalpy [1]: -33.4 kcal/mol
- Tm [2]: 45.7 °C

Sequence: GGATGGGGAAACCCGTTC (.(.(((....))).).)
- folding enthalpy [1]: -16.5 kcal/mol
- Tm [2]: 36.1 °C

Sequence: GACGTTACGAAAGTAGTC (((..(((....))))))
- folding enthalpy [1]: -27.2 kcal/mol
- Tm [2]: 44.2 °C

Sequence: GTTAACGAAAGTTAAAC ((((((....))).)))
- folding enthalpy [1]: -16.7 kcal/mol
- Tm [2]: 36 °C

Sequence: GATCGGTACCCCGATC ((((((....))))))
- folding enthalpy [1]: -42.5 kcal/mol
- Tm [2]: 54.4 °C

Sequence: GCTGAGCGAAAGCACTGC ((.(.((....)).).))
- folding enthalpy [1]: -20 kcal/mol
- Tm [2]: 49.5 °C

Sequence: GGGACCGGAAACGGCCCC (((.(((....))).)))
- folding enthalpy [1]: -37 kcal/mol
- Tm [2]: 62.5 °C

Sequence: GAAGGCGAAAGCCTATTC ((((((....)))..)))
- folding enthalpy [1]: -8.36 kcal/mol
- Tm [2]: 32.1 °C

Sequence: GCTGGCGAAAGCCTGAGC ((((((....)))..)))
- folding enthalpy [1]: -14.8 kcal/mol
- Tm [2]: 50.2 °C

Sequence: GCTATGCGAAAGCCTGGC ((.(.((....)).).))
- folding enthalpy [1]: -18.8 kcal/mol
- Tm [2]: 36.9 °C

Sequence: GCGTACCGAAAGGTCCGC (((.(((....))).)))
- folding enthalpy [1]: -49.9 kcal/mol
- Tm [2]: 58.2 °C

Sequence: GTCCACGAAAGTGAAGAC ((((((....)))..)))
- folding enthalpy [1]: -23.1 kcal/mol
- Tm [2]: 40.4 °C

Sequence: GCAAGTGGAAACATTTGC ((((.((....)).))))
- folding enthalpy [1]: -29.8 kcal/mol
- Tm [2]: 45.9 °C

Sequence: GCTTGCGAAAGCAAAGC ((((((....))).)))
- folding enthalpy [1]: -22.8 kcal/mol
- Tm [2]: 61.4 °C

Sequence: GCCGATCGAAAGATGGGC (((.(((....))).)))
- folding enthalpy [1]: -40.4 kcal/mol
- Tm [2]: 55.9 °C

Sequence: GATCATCTGAATGATC ((((((....))))))
- folding enthalpy [1]: -33.6 kcal/mol
- Tm [2]: 46.3 °C

Sequence: CGCTACGGAAACGTCGCG (((.(((....))).)))
- folding enthalpy [1]: -39.3 kcal/mol
- Tm [2]: 51.9 °C

Sequence: GATCGCACGTGCGATC ((((((....))))))
- folding enthalpy [1]: -40.4 kcal/mol
- Tm [2]: 68.8 °C

Sequence: GAAGCAGAAATGCTTC ((((((....))))))
- folding enthalpy [1]: -35.3 kcal/mol
- Tm [2]: 54.5 °C

Sequence: GATTTAGGAAACTAAGTC ((.((((....)))).))
- folding enthalpy [1]: -8.37 kcal/mol
- Tm [2]: 29.6 °C

Sequence: GAGTACACGAAAGTGCTC (((..(((....))))))
- folding enthalpy [1]: -14.9 kcal/mol
- Tm [2]: 33.7 °C

Sequence: GTCGACGAAAGTCAAGAC ((((((....)))..)))
- folding enthalpy [1]: -20.4 kcal/mol
- Tm [2]: 43.8 °C

Sequence: GATCTTCACAAAGATC ((((((....))))))
- folding enthalpy [1]: -28.9 kcal/mol
- Tm [2]: 44.9 °C

Sequence: GCCGACGGAAACGCCGAC (.((.((....)).)).)
- folding enthalpy [1]: -16.7 kcal/mol
- Tm [2]: 36.4 °C

Sequence: GGACAAGGAAACTCGTCC ((((.((....)).))))
- folding enthalpy [1]: -29.2 kcal/mol
- Tm [2]: 39.2 °C

Sequence: GGGGACGAAAGTCCGCCC ((((((....)))..)))
- folding enthalpy [1]: -11.5 kcal/mol
- Tm [2]: 52.2 °C

Sequence: GATTCCGGAAACGGGATC (((.(((....))).)))
- folding enthalpy [1]: -43 kcal/mol
- Tm [2]: 51.2 °C

Sequence: GGGGATGGAAACGTCCCC (((((.(....).)))))
- folding enthalpy [1]: -48.9 kcal/mol
- Tm [2]: 56.1 °C

Sequence: GTGTTCCGAAAGGATCAC (((.(((....))).)))
- folding enthalpy [1]: -34.4 kcal/mol
- Tm [2]: 51.5 °C

Sequence: GCAATGCGAAAGCGATGC (((..((....))..)))
- folding enthalpy [1]: -20.6 kcal/mol
- Tm [2]: 53 °C
